Most compounds without a hit are left out; they make up all but 2.3% or so of the library.
CSN deneddyl inh: CSN deneddylation inhibition. 360,000 tested, 0.38% active. Purified CSN, SCF-Nedd8-OG deneddylation, fluorescence polarization. Q92905. AID 651999. inhibition, % at 12.5 µM;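 active = pattern-corrected inhibition above about 35%, with an unprinted fluorescence ratio check between 0.5 and 1.5, limit read from the data, passing the limit was not always enough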;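 also: 0% = enzyme with substrate and 100% = substrate without enzyme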
Target sequence (Q92905 whole entry, looked up, one chain of several): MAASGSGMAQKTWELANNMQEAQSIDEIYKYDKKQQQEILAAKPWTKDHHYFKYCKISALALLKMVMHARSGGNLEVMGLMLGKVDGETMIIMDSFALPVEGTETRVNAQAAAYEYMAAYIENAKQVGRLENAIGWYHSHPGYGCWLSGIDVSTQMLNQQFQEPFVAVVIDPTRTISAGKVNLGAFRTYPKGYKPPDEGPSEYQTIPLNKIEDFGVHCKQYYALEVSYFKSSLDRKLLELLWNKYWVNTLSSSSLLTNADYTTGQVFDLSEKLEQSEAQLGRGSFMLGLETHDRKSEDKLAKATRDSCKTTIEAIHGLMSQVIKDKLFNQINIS
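Assay system: HEK293T-derived human Csn5 enzyme; quantity: 0.24 nM enzyme; medium: Tris/NaCl/DTT buffer, pH 7.5; also added: substrate SCFSkp2-Nedd8OG, 10 nM; doses: 12.5 µM compound; schedule: 90 min reaction at room temperature; signal: FP; read-out: % inhibition of substrate cleavage by Csn5; benchmarks: substrate-only high control, full reaction low control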
HNF4A DNA FP: change in binding of human HNF4 alpha to DNA. P41235. HNF4a-FITC DNA binding, fluorescence polarization, 1 h. activity change, % at 10 µM. 360,000 tested, 0.3% active; in the data active = activity change above about 30%, passing the limit was not always enough
Rpn11 inh: inhibitors of human proteasome Rpn11; inhibition, % at 20 µM; 360,000 tested, 0.59% active; AID 588493; human 26S proteasome, Ub4-pepOG fluorescence polarization; 20S core pre-blocked with epoxomicin;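 active = inhibition at 20 µM, scaled to each plate's controls, above about 33%, limit read from the data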
Target sequence (O00487 whole entry, looked up): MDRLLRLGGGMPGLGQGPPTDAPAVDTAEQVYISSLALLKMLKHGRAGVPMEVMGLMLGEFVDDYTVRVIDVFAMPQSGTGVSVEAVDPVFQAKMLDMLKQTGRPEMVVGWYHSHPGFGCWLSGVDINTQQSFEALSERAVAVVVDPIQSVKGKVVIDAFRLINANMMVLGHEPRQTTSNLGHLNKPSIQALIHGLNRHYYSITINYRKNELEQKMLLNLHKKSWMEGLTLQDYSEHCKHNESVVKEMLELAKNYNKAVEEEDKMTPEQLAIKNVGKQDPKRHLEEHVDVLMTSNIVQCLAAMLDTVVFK
TPT1 inhibitor: inhibitors of Candida albicans tRNA 2'-phosphotransferase TPT1; recombinant caTPT1, FP RNA substrate dephosphorylation; inhibition, % at 5 µM; 300,000 tested, 0.81% active; AID 1962;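 active = inhibition above the mean of all tested compounds plus 3 SD, set per screening campaign, cut at about 24% in these data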;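 also: plate controls were DMSO alone for no effect and ferristatin control at 100 nM for full effect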
Myeloid diff 2: promotes myeloid progenitor differentiation | ER-HoxA9 myeloid progenitors, lysozyme-GFP differentiation, flow cytometry | calls only at 10 µM | 360,000 tested, 1% active | AID 624256;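 active = normalized GFP-positive differentiation at or above the plate's own cutoff, the solvent-only control mean plus 3 SD; inconclusive = no clear call, values can overlap the other calls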;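 also: cells exposed to compound for four days before flow analysis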
Myeloid diff: myeloid differentiation induction; shares compounds with Myeloid diff 2; ER-HoxA9 myeloid progenitors, GFP/Mac1 double-positive flow; calls only; 2,300 tested, 2% active; AID 651706;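 active = share of green or green-and-red cells above 9 and 9% in run 1 or 4 and 3% in run 2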
GFP autofluor: counter-screen for myeloid differentiation promoters: compound fluorescence; 2,300 tested, 7.4% active; ER-HoxA9 myeloid progenitors, no estrogen, GFP autofluorescence flow cytometry; vehicle wells 0%, positive control 100%; fluorescence response, % (concentration not given with the values); shares compounds with Myeloid diff 2;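 active = over 5% cells positive for green fluorescent reporter, or over 2% positive for both it and APC stain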;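 also: range taken on the double positive population between DMSO and positive control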
Numbers without * were called inactive; i = inactive; ? = inconclusive; . = no result shown; + = active, no number.

SMILES	CSN deneddyl inh	HNF4A DNA FP	Rpn11 inh	TPT1 inhibitor	Myeloid diff 2	Myeloid diff	GFP autofluor
CCOC(=O)/C=C1\SCC(=O)N1CC(=O)NC12CC3CC(CC(C3)C1)C2	1.4	3.0	2.9	-0.9	+	i	0.0
N#C/C(=C/c1ccc(-c2cccc([N+](=O)[O-])c2)o1)C(=O)Nc1nc(-c2cccs2)cs1	-0.4	0.0	5.1	.	i	.	.
CCC(COC)NCc1cn(-c2ccc(OC)cc2)nc1-c1cccc(F)c1 (stereo not drawn)	2.8	2.0	7.3	6.8	+	i	0.3
Cc1ccc(C)c2[nH]c(=O)c(C(c3nnnn3C(C)(C)C)N3CC=C(c4ccc(F)cc4)CC3)cc12 (stereo not drawn)	2.4	3.9	23.0	.	+	i	1.4
O=C(Nc1ccccn1)c1cccs1	-0.7	-1.4	-0.5	-3.4	i	.	.
O=C(NC1CCCC1)C1C(c2ccc(C(F)(F)F)cc2)=Nc2ccccc2N1C(=O)c1cc2ccccc2[nH]1 (stereo not drawn)	-0.2	4.4	.	.	i	.	.
CSc1ccccc1NC(=O)COC(=O)CCC(=O)c1ccc(F)cc1	-10.7	0.7	-4.4	.	i	.	.
Cc1ccc(/C(=N/Nc2ncnc3ccccc23)C(=O)O)cc1	-2.6	-0.1	7.6	-1.8	i	.	.
O=C(O)c1ccc(N/N=C/c2cc3ccccc3nc2Cl)cc1	2.4	10.4	16.2	20.1	i	.	.
Nc1ncc(Br)cc1S(=O)(=O)NCCC(=O)NCCc1ccccc1	1.4	2.0	-3.6	-1.6	i	.	.
CN1C(=O)c2cccc3c(Cl)ccc(c23)C1=O	-0.3	-5.6	-12.4	-5.1	i	.	.
CC(=O)c1c(NC(=O)c2ccccc2)[nH]c(-c2ccccc2)nc1=S	12.3	-0.8	1.8	0.2	+	i	4.9*
CCc1ccc(-c2cc(C(=O)N/N=C/c3c[nH]c4ccccc34)[nH]n2)cc1	-0.9	-0.5	3.6	0.6	i	i	2.1
COc1ccc(OC)c(C2=Nn3c(nnc3C3CCCCC3)SC2)c1	-0.8	-0.1	8.1	-1.5	i	.	.
COc1ccc(Cn2c(/C=C/c3ccccc3)nc3ccccc32)cc1	-2.6	0.1	-3.0	-3.1	i	.	.
COc1ccc(-c2csc(C(O)c3ccc(F)c(F)c3)n2)cn1 (stereo not drawn)	1.9	0.7	3.7	.	+	i	0.6
CCOC(=O)c1c(C)c(C(=O)NCc2cccs2)c(C)n1C	-2.1	5.3	-6.2	-0.7	i	i	0.0
COc1cc(-c2c(-c3cc(OC)c(OC)c(OC)c3)noc2C)ccc1F	.	.	.	1.1	.	.	.
Nc1c(C(=O)O)sc2nc(-c3ccccc3)cc(-c3ccccc3)c12	2.5	17.9	.	22.4	i	.	.
Cc1cc(C)c(NC(=O)CNC(=O)COC(=O)C2=COCCO2)c(C)c1	-5.5	0.5	1.6	0.5	i	.	.
COc1ccc(Cc2n[nH]c(=O)c3ccccc23)cc1OC	7.4	1.6	0.5	-0.8	i	i	0.0
O=[N+]([O-])c1cc(-c2ccc(C(=S)N3CCOCC3)o2)ccc1Cl	-6.5	-2.2	9.3	-11.3	+	i	0.0
CCCCOC(=O)C(C#N)c1nc2ccccc2nc1N1CCN(Cc2ccc3c(c2)OCO3)CC1 (stereo not drawn)	-1.1	1.9	4.4	-0.2	+	i	0.2
COC(=O)c1sc(N2C(=O)C(O)=C(C(=O)c3ccc(C)o3)C2c2ccc([N+](=O)[O-])cc2)nc1C (stereo not drawn)	5.8	3.1	14.0	2.2	i	.	.
CC(=O)c1c(C)[nH]c(C(=O)NNC(=O)COc2cc(C)ccc2C(C)C)c1C	-2.5	-0.8	9.5	.	i	i	0.0
SMILES	CSN deneddyl inh	HNF4A DNA FP	Rpn11 inh	TPT1 inhibitor	Myeloid diff 2	Myeloid diff	GFP autofluor
CCN1CCN(S(=O)(=O)c2ccc(OC)c(NC(=O)c3ccccc3)c2)CC1	-3.6	0.2	-5.6	-1.4	?	.	.
C(=N\N(c1ccccc1)c1ccccc1)/c1ccc(N2CCOCC2)s1	1.3	12.7	23.4	9.2	+	i	0.0
O=c1[nH]c(=S)n2c(c1-c1ccccc1)OC(CBr)C2 (stereo not drawn)	3.8	-7.5	-2.8	.	+	i	4.1
Cc1cc(/C=N/n2cnnc2)c(C)n1-c1ccc(Cl)cc1	-1.7	2.2	-1.4	-1.1	i	.	.
Cc1nc2nc(-c3ccco3)[nH]n2c(=O)c1C	3.0	-0.1	-0.1	3.2	i	i	0.4
Cc1ccc(S(=O)(=O)N2CCC(=O)CC2c2ccccc2)cc1 (stereo not drawn)	-0.9	2.1	2.0	.	i	i	0.0
O=C1C(=C(c2ccccc2)N2CCOCC2)Cc2ccccc21	5.7	-3.8	1.4	.	i	.	.
O=C(N/N=C/c1ccc(F)cc1)c1cc(-c2ccco2)nc2ccccc12	55.3	-44.0	27.1	1.8	i	.	.
CCOc1ccc(N(CC(=O)NC(C)(C)C)C(=O)CCC(=O)Nc2nccs2)cc1	-1.4	-0.3	1.0	-3.3	i	.	.
O=C(/C=C/c1ccccc1)N1CCC(N2CCC(C(=O)N3CCOCC3)CC2)CC1	-3.7	2.1	-0.5	-1.6	i	.	.
C[C@@H](C(O)c1ccccc1)N(C)C(=O)CCc1ccccc1 (stereo partly drawn)	-4.4	-2.2	-4.7	-0.9	i	.	.
C[C@@H]1O[C@H](C2CCCC2)Cc2[nH]c(=S)[nH]c(=O)c21	-0.9	-1.5	.	.	i	.	.
Cc1cc(CN(Nc2ccccc2)c2ccccc2)cc(C)n1	-0.9	1.0	-12.9	.	i	.	.
CC(CNC(=O)C1CCCCC1)NC(=O)C1CCCCC1 (stereo not drawn)	2.6	-0.5	-7.3	-0.6	+	i	0.0
Cc1nc(Nc2ccc(Cl)cc2)c2nnn(Cc3ccccc3)c2n1	-7.6	-2.8	-4.8	1.2	i	.	.
Cn1c(N)c(C(=O)COC(=O)COc2ccc(Cl)cc2Cl)c(=O)n(C)c1=O	-2.3	3.5	1.0	.	i	.	.
O=C(/C=C/c1ccco1)Nc1cccc(S(=O)(=O)N2CCOCC2)c1	-0.4	2.3	3.6	0.2	i	.	.
CCC(C)NC(=S)Nc1ccc2nc(N3CCOCC3)cc(C)c2c1 (stereo not drawn)	-1.3	0.3	-2.6	2.7	i	.	.
CCCCCCCCNC(=S)NCCN1CCCCC1	-2.1	0.6	-5.2	.	i	i	0.0
